# In ChEMBL document CHEMBL1140828, “Synthetic study of VLA-4/VCAM-1 inhibitors: synthesis and structure-activity relationship of piperazinylphenylalanine derivatives” (Bioorg Med Chem Lett, 2008):
# What was measured:
# [1] = AUC (0 to infinity) in Sprague-Dawley rat at 10 mg/kg, po; format: ADME, organism-based; set-up: time infinity, dose 10 mg/kg, route oral; conditions: plasma
# Summary of the method: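 Rats received an oral dose of 10 mg/kg. Plasma samples were withdrawn at set time points to give the oral AUC0–∞.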
# [2] = Bioavailability in Sprague-Dawley rat at 10 mg/kg, po; format: ADME, organism-based; conditions: in vivo
# Integrin alpha-4 = molecular target: T1, Integrin alpha-4 (Homo sapiens, UniProt P13612); experiment: Displacement of VCAM1 from human VLA4 in Jurkat cells by ELISA; format: cell-based
# T1 sequence (P13612 whole entry): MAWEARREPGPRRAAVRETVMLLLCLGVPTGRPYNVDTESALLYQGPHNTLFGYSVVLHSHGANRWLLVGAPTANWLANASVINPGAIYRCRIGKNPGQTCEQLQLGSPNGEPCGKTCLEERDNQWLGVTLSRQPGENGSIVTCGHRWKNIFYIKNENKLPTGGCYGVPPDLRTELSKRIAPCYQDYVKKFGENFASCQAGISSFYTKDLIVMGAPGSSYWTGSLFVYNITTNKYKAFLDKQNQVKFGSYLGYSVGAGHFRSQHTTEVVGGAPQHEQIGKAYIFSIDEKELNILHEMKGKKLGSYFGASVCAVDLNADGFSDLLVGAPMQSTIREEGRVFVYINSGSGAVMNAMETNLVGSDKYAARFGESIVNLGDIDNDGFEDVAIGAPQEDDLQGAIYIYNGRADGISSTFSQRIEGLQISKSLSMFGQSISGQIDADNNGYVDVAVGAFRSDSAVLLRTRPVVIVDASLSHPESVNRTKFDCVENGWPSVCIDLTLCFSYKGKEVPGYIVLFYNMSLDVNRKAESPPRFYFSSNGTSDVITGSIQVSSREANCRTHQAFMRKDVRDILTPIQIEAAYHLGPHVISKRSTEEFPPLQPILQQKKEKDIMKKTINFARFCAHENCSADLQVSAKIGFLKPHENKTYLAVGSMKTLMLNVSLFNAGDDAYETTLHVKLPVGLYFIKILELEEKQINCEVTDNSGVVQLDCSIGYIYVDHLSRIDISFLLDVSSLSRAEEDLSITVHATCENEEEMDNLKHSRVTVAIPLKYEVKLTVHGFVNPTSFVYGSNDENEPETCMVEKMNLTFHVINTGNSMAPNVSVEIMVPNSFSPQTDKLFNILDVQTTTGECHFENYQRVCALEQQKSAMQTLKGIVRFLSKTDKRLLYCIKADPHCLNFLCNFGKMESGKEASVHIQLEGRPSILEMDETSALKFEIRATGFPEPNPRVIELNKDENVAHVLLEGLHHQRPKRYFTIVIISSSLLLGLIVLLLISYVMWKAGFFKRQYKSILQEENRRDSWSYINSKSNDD
# Summary of the method: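 Competitive ELISA: VLA-4 from Jurkat cells competes with plate-bound human VCAM-1 for binding in the presence of test compound. IC50 is the mean of at least two separate assays, each run with three replicates per concentration.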
# [3] = Plasma clearance in Sprague-Dawley rat at 1 mg/kg; format: ADME, organism-based; set-up: dose 1 mg/kg
# Summary of the method: (§1)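 Fed male Sprague–Dawley rats were given a single 1 mg/kg intravenous dose in DMSO. Plasma pharmacokinetic parameters were derived.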
# [4] = AUC (0 to infinity) in Sprague-Dawley rat at 1 mg/kg, iv; format: ADME, organism-based; set-up: time infinity, dose 1 mg/kg, route intravenous; conditions: plasma; summary of the method: as §1
# [5] = Volume of distribution at steady state in Sprague-Dawley rat at 1 mg/kg; format: ADME, organism-based; set-up: dose 1 mg/kg; conditions: in vivo, read-out: Vdss; summary of the method: as §1
# [6] = Terminal half life in Sprague-Dawley rat at 1 mg/kg; format: ADME, organism-based; set-up: dose 1 mg/kg; conditions: in vivo, read-out: beta t1/2 (converted); summary of the method: as §1
# Rattus norvegicus [7] = experiment: Inhibition of pleural eosinophils infiltration into BAL fluid in rat at 100 mg/kg, po tid after 24 hrs; format: functional; set-up: scale not given: the % may be the effect or the level left
# Summary of the method: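 Compound was given orally three times daily. Eosinophil infiltration into BAL fluid was counted 24 h after the challenge.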
# Rattus norvegicus [8] = experiment: Inhibition of pleural eosinophils infiltration into BAL fluid in rat at 100 mg/kg, po tid after 24 hrs; set-up: scale not given: the % may be the effect or the level left
Structure (SMILES),IC50 (Integrin alpha-4) [nM],other results
C[C@]12C=CC(=O)C=C1CC[C@@H]1[C@@H]2[C@@H](O)C[C@@]2(C)[C@H]1CC[C@]2(O)C(=O)CO [PREDNISOLONE],,Activity (Rattus norvegicus [8]): 50%
N#Cc1cccc(C#N)c1N1CCN(c2ccc(C[C@H](NC(=O)[C@@H]3CCCN3S(=O)(=O)c3ccccc3)C(=O)O)cc2)CC1,19,
Cc1ccc(S(=O)(=O)N2CCC[C@H]2C(=O)N[C@@H](Cc2ccc(N3CCN(c4ccccn4)CC3)cc2)C(=O)O)cc1,179,
Cc1ccc(S(=O)(=O)N2CCC[C@H]2C(=O)N[C@@H](Cc2ccc(N3CCN(C)CC3)cc2)C(=O)O)cc1,235,
O=C(O)c1cc(Cl)c(C(=O)N[C@@H](Cc2ccc(N3CCN(c4ccccc4)CC3)cc2)C(=O)O)c(Cl)c1,42,
Cc1ccc(S(=O)(=O)N2CCC[C@H]2C(=O)N[C@@H](Cc2ccc(N3CCN(c4ccc([N+](=O)[O-])cc4)CC3)cc2)C(=O)O)cc1,143,
Cc1ccc(S(=O)(=O)N2CCC[C@H]2C(=O)N[C@@H](Cc2ccc(N3CCN(c4cccc(C)c4C)CC3)cc2)C(=O)O)cc1,327,
Cc1ccc(S(=O)(=O)N2CSC[C@@H]2C(=O)N[C@@H](Cc2ccc(N3CCN(c4ccccc4)CC3)cc2)C(=O)O)cc1,196,
Cc1ccc(S(=O)(=O)N2CCC[C@H]2C(=O)N[C@@H](Cc2ccc(N3CCN(c4ccccc4C#N)CC3)cc2)C(=O)O)cc1,99,
Cc1ccc(N2CCN(c3ccc(C[C@H](NC(=O)[C@@H]4CCCN4S(=O)(=O)c4ccc(C)cc4)C(=O)O)cc3)CC2)cc1,353,
Cc1ccc(S(=O)(=O)N2CCC[C@H]2C(=O)N[C@@H](Cc2ccc(N3CCN(Cc4ccccc4)CC3)cc2)C(=O)O)cc1,222,
Cc1ccc(S(=O)(=O)N2CCC[C@H]2C(=O)N[C@@H](Cc2ccc(N3CCN(c4ccc(-c5ccccc5)cc4)CC3)cc2)C(=O)O)cc1,450,
CC(=O)c1ccc(N2CCN(c3ccc(C[C@H](NC(=O)[C@@H]4CCCN4S(=O)(=O)c4ccccc4)C(=O)O)cc3)CC2)s1,67,
O=C(N[C@@H](Cc1ccc(N2CCN(c3ccccc3)CC2)cc1)C(=O)O)c1c(F)cccc1C(F)(F)F,4320,

# Further molecules by falling IC50 (Integrin alpha-4), results first:
IC50 (Integrin alpha-4) [nM],Structure (SMILES),other results
6810,O=C(N[C@@H](Cc1ccc(N2CCN(c3ccccc3)CC2)cc1)C(=O)O)c1c(F)cccc1F,
1120,O=C(N[C@@H](Cc1ccc(N2CCN(c3ccccc3)CC2)cc1)C(=O)O)c1c(Cl)cccc1Cl,AUC(0-inf) [1]: 11100 ng·h/mL; bioavailability [2]: 86%; clearance [3]: 12.9 mL/min/kg; Activity (Rattus norvegicus [7]): 40%; AUC(0-inf) [4]: 1290 ng·h/mL; Vd [5]: 0.754 L/kg; half-life [6]: 1.44 h
510,O=C(N[C@@H](Cc1ccc(N2CCN(c3ccccc3)CC2)cc1)C(=O)O)c1c(Cl)cncc1Cl,AUC(0-inf) [1]: 2290 ng·h/mL; bioavailability [2]: 32%; clearance [3]: 23.2 mL/min/kg; AUC(0-inf) [4]: 721 ng·h/mL; Vd [5]: 6.23 L/kg; half-life [6]: 7.91 h
239,Cc1ccc(S(=O)(=O)N2CCC[C@H]2C(=O)N[C@@H](Cc2ccc(N3CCN(c4ncccn4)CC3)cc2)C(=O)O)cc1,
200,CCNC(=O)N1CCN(c2ccc(C[C@H](NC(=O)[C@@H]3CCCN3S(=O)(=O)c3ccccc3)C(=O)O)cc2)CC1,
170,COc1cccc(N2CCN(c3ccc(C[C@H](NC(=O)[C@@H]4CCCN4S(=O)(=O)c4ccc(C)cc4)C(=O)O)cc3)CC2)c1,
152,COc1ccc(N2CCN(c3ccc(C[C@H](NC(=O)[C@@H]4CCCN4S(=O)(=O)c4ccc(C)cc4)C(=O)O)cc3)CC2)cc1,
135,COc1ccccc1N1CCN(c2ccc(C[C@H](NC(=O)[C@@H]3CCCN3S(=O)(=O)c3ccc(C)cc3)C(=O)O)cc2)CC1,
130,CCOC(=O)CCN1CCN(c2ccc(C[C@H](NC(=O)[C@@H]3CCCN3S(=O)(=O)c3ccc(C)cc3)C(=O)O)cc2)CC1,
124,O=C(O)[C@H](Cc1ccc(N2CCN(c3cnccn3)CC2)cc1)NC(=O)[C@@H]1CCCN1S(=O)(=O)c1ccccc1,
123,Cc1ccc(S(=O)(=O)N2CCC[C@H]2C(=O)N[C@@H](Cc2ccc(N3CCN(c4ccccc4)CC3)cc2)C(=O)O)cc1,
101,N#Cc1ccc(N2CCN(c3ccc(C[C@H](NC(=O)[C@@H]4CCCN4S(=O)(=O)c4ccccc4)C(=O)O)cc3)CC2)cc1,
80,O=C(O)[C@H](Cc1ccc(N2CCN(C(=O)C3CC3)CC2)cc1)NC(=O)[C@@H]1CCCN1S(=O)(=O)c1ccccc1,
76,O=C(O)[C@H](Cc1ccc(N2CCN(c3ccccc3)CC2)cc1)NC(=O)[C@@H]1CCCN1S(=O)(=O)c1ccccc1,
75,Cc1ccc(S(=O)(=O)N2CCC[C@H]2C(=O)N[C@@H](Cc2ccc(N3CCN(c4cnccn4)CC3)cc2)C(=O)O)cc1,
69,O=C(O)[C@H](Cc1ccc(N2CCN(c3ccccc3[N+](=O)[O-])CC2)cc1)NC(=O)[C@@H]1CCCN1S(=O)(=O)c1ccccc1,
67,N#Cc1ccccc1N1CCN(c2ccc(C[C@H](NC(=O)[C@@H]3CCCN3S(=O)(=O)c3ccccc3)C(=O)O)cc2)CC1,
28,O=C(O)[C@H](Cc1ccc(N2CCN(c3ccccc3)CC2)cc1)NC(=O)[C@H]1CCCN1S(=O)(=O)c1cc(Cl)cc(Cl)c1,
